Test results published in ChEMBL document CHEMBL1156669, “Aldehyde dehydrogenase inhibitors: alpha,beta-acetylenic N-substituted aminothiolesters are reversible growth inhibitors of normal epithelial but irreversible apoptogens for cancer epithelial cells from human prostate in culture” (Eur J Med Chem, 2008).
pIC50, pKi: −log10 of the molar value.

Experiments:
[1] = tested on: DU-145; assay: Growth inhibition of human DU145 cells administered after 3 days; type: functional, cell-based; details: DU-145, 72 h
Summary of the method: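 DU145 in RPMI 1640 with 10% FCS; 1 × 10⁵ cells per well in 24-well plates, compound added 4 h after seeding. After 3 days the adherent sheet was washed twice with PBS and harvested in 0.14 M NaOH, and protein content measured. IC50 is the mean of three experiments.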

[2] = Growth inhibition of HPEN cells administered after 3 days; type: cell-based; details: Homo sapiens, 72 h
Summary of the method: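 HPENC in PrEGM with supplement and 10% FCS; 1 × 10⁵ cells per well in 24-well plates, compound added 4 h after seeding once adhered. After 3 days, growth read as protein content. IC50 is the mean of three experiments.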

[3] = molecular target: Aldehyde dehydrogenase 1 (Saccharomyces cerevisiae); assay: Inhibition of ALDH1
[4] = tested on: BaF3; assay: Induction of apoptosis in mouse BAF3 cells overexpressing bcl2; type: functional, cell-based

pIC50 [1] | Structure (SMILES) | further results
4.00 | CN(C)C(=S)C#CC(C)(C)N1CCOCC1 | –
4.66 | CSC(=O)C#CC(C)(C)N1CCCCC1 | –
5.85 | CSC(=O)C#CC(C)(C)N(C)Cc1ccccc1 | pIC50 [2]: 5.72
4.27 | CSC(=O)C#CC(C)(C)N1CCSCC1 | –
– | CSC(=O)C#CC(C)(C)N | pKi [3]: 3.55; pIC50 [4]: 5.40
4.90 | CSC(=O)C#CC(C)(C)N(C)c1ccccc1 | –
4.90 | CCCN(CCC)C(C)(C)C#CC(=O)SC | –
5.17 | CSC(=O)C#CC(C)(C)N1CCCC1 | –
